From the EternaBench riboswitch data

System: MS2 coat protein
Experiment: apparent Kd, MS2 coat protein; higher = weaker binding; RNA-MaP array; FMN 200 µM where present
In short: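 Green signal from SNAP-549-labelled MS2 coat protein was normalised to red-channel RNA signal and to the median Fmax of control clusters. The protein was titrated from 0.7 or 1.5 nM, doubling to 3 µM, without and then with constant ligand, over designs transcribed by stalled E. coli RNA polymerase on Illumina sequencing-chip clusters, in 100 mM Tris-HCl pH 7.5, 80 mM KCl, 4 mM MgCl2, BSA, DTT, yeast tRNA and Tween-20. The apparent Kd is the median of filtered per-cluster binding-curve fits.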

[1] = designed as: ON switch for flavin mononucleotide, no ligand
[2] = ligand present: flavin mononucleotide, designed as: ON switch for flavin mononucleotide
[3] = designed as: OFF switch for flavin mononucleotide, no ligand
[4] = ligand present: flavin mononucleotide, designed as: OFF switch for flavin mononucleotide

| Sequence | apparent Kd [1] [nM] | apparent Kd [2] [nM] | apparent Kd [3] [nM] | apparent Kd [4] [nM] |
| --- | --- | --- | --- | --- |
| AAAAGACAUGAGGAUCACCCAUGUCAAGACAUGGGAGGAUAUGCAUGGAAAACAUGCUGUGCAGAAGGCUCAUGUC | 32.6 | 22.4 | – | – |
| UUAUACGUUGAGGAUAUGUCAUUUAGUAUAGUUACAGAAGGCGAUACAUGAGGAUCACCCAUGUUUAUGGGCAU | – | – | 239 | 164 |
| CGCAAUAUACAGAAGGAGUUAUUUAGAGGAUUACUAGGAUAUGUUCACAUGAGGAUCACCCAUGUCAUAUUGGGAUUUAUUGCG | – | – | 10 | 10.3 |
| UGGUACAUCAUAGGAUAUCGUGUGUAAACAUGAGGAUCACCCAUGUCAUACGAGAGUAUGUCGAUCGAGAAGGGUGAUGUACCU | 75.2 | 25.8 | – | – |
| UGGUGCGAGCUAUCGCAUGACUGGGAGGAUAUGACAUGAGGAUCACCCAUGUGGGAUCUAAAUUGUCAGAAGGCUCGAUCUGGG | – | – | 346 | 102 |
| GGCUACGUUUCGUAGCAGUGUCAUCGAGAAGGCCCUGACAUGAGGAUCACCCAUGUUGUUACAUGGGAGGAUAUCGAUGAUACU | 13.3 | 5.12 | – | – |
| ACAUGAGGAUCACCCAUGUUUACAUGGAUUAUUAAUCUUUGAUAGGAUAUGUUAGUUAAGUAUUUACAGAAGGAUCAAUACCAA | – | – | 15.9 | 12.2 |
| UUGUACUAGGGAGGAUAUGGGAAGAUACAUGAGGAUCACCCAUGUUUAAGAAUGCCGAGAGGCAACUAGAAGGCCCUAGUACCU | 473 | 19.4 | – | – |
| GAAAACCAAGGAUAUACAUGAGGAUCACCCAUGUAGGUUGGGACGCCAUAAAGGCGAUGUAGAAGGUGGGAAAA | – | – | 21.9 | 33.6 |
| ACAAAUUCUGACAUGAGGAUCACCCAUGUUAGAUUGUUAUGUCAGGAUAUUAUCUGGCAACCAGAUGAGAAGGGACGAUUUGUG | 10.6 | 7.15 | – | – |
| GUCGAAACCAUACUGGUCGACGGUCAGGAUAUACAUGAGGAUCACCCAUGUGCUAUUGAUACUAUGUAGAAGGGACCCACCGCA | – | – | 15.2 | – |
| GUAGCUAUCGGAGGAUAUUCAUACUGGAAACGGACAUGAGGAUCACCCAUGUGGCGAAAGCCUUGGGAGAAGGCCGAUCGCUAC | 123 | 8.13 | – | – |
| AAAAAAAAUGUGUAGGAUAUCAGUAAAAAUACAUGAGGAUCACCCAUGUUCAAAAAAAAAAAAACUGAGAAGGACACGGGAAGUCC | 48.5 | 30.3 | – | – |
| GCAUAUCAGGGAGGAUAUGACAUGAGGAUCACCCAUGUAAUUAUGGCUCUGUCAGAAGGCCCAUCGUCACUAUAGUGACGAGAC | – | – | 370 | 139 |
| GGAUAGUGAGGAUAUGCAUACGGUGUAAGUCCCAGAUCGAAACAUGAGGAUCACCCAUGUAGAAGGCGCAAAAC | – | – | 23.6 | 75.5 |
| UUACUAUUGGAGAAGGGUCGAUAAUAUAUAAUGGCAGGAUAUCCAACAUGAGGAUCACCCAUGUUUCACCCAUAUGAGGAUCAC | – | – | 54.2 | 24.1 |
| CUAGAUAUGUAAGGAUAUAUAGUGGAAUACACUAUAGAAGGUAUGUGAGAACAUGAGGAUCACCCAUGUCAUUGGAUAUCUAGA | 33.7 | 37.6 | – | – |
| UUGUUGUGAGGAUAUCCAAUAUAUGACAUGAGGAUCACCCAUGUUUCCACUCGUACCUCCGGAGAAGGCACUUGGU | – | – | 35.5 | 29.1 |
| GACGGACAUGAGGAUCACCCAUGUAGGUUGGCCACAGGAUAUGCAAAACGGCCUGCCGCGGCAGAAGGGUGAGCCC | 39.1 | 43.7 | – | – |

| Sequence | apparent Kd [1] [nM] | apparent Kd [2] [nM] | apparent Kd [3] [nM] | apparent Kd [4] [nM] |
| --- | --- | --- | --- | --- |
| GUGGUACAUGAGGAUCACCCAUGUUAGGAUAUCGCGUGAGGUUUUACUUCCGCACACACGAGAAGGGACGUCUU | – | – | 32.9 | 28 |
| GUCAGCUCGUGAGGAUAUACAUCACUGCUUCGGCAGUGUAUUAAGACUACAUGAGGAUCACCCAUGUAGAAGGCACGAGCUGAU | – | – | 17.4 | 17.9 |
| GCCUAUUCGUGCAGUUAAGGAGCUCAGGAUAUCGCAAUAACAUGAGGAUCACCCAUGUCCGAAUACGAGAAGGGAGGUCCGACG | 140 | 13.9 | – | – |
| GCACGACAUGUAGGAUAUCGAGCGCCGAGCGCUCGAGAAGGACAUGAGGAUCACCCAUGUAUUCCGAGUGAGUCAGGUCGUGCA | – | – | 17.5 | 23.4 |
| CUGGUGUGAGGAUAUCUACGCCAUGUCUUUGACAUGGCGCAAGAGAAGGCACAUGAGGAUCACCCAUGUACUUC | – | – | 21.7 | 74.4 |
| GAAAAGGUAGGAUAUACGAAAAAAAAGGGUAGAAAAAAAAAACAUGAGGAUCACCCAUGUAGAAGGACCAAAAG | – | – | 39.6 | 93.2 |
| CUUUUGUGAGGAUAUCAGUAGUAGAACAAUAGUACUACUACUGAGAAGGCACAUGAGGAUCACCCAUGUUUCUC | – | – | 62.3 | 302 |
| GAGGUACGAGGAUAUACAUAGAUACAGACACAUGUUCAAGUACAUGAGGAUCACCCAUGUAGAAGGCGUAUAUC | – | – | 30.1 | 44.9 |
| GCAGGAUAAGUCAGGAUAUACCUAUGGAUACAUAGGUAGAAGGGACAUGAGGAUCACCCAUGUGACUCGCCUGC | – | – | 29.5 | 100 |
| GUAAGUACGAGAGGAUAUUGACAUGAGGAUCACCCAUGUAUUUGGGAGUGUUCACUGAAUUCUUACGAGAAGGCUCGUACAUAC | – | – | 218 | 242 |
| CAGGAUAGAGGAUAUACAUAGAUACAGAUUCGUGUGAUCCUACAUGAGGAUCACCCAUGUAGAAGGCUAUCCUG | – | – | 213 | 15.9 |
| UAUAUAAUUAAGAGCUGGUCCAAAACAUGAGGAUCACCCAUGUAGGAUAUCAGCACGAUAAGUGCUGAGAAGGACAUCCAGCUC | – | – | 18.5 | 16.4 |
| AUACCUUAUGAGAAGGCGAUUAUGAAACAUGAUCGAGGAUAUCAUGUAAACAUGAGGAUCACCCAUGUAUGGGUAUUAUGGUAC | 50 | 11.6 | – | – |
| GCUAGUAUUGCAGGAUAUUGAGAAUAAUUUUGGCAAGAAGGGCAUAACAUGAGGAUCACCCAUGUAUUCCUUAGUGAUACUAGC | – | – | 6.58 | 6.11 |
| UUGGAUGUUGAGGAUAUGCUGGUGUUUAUUAUAGCAGAAGGCGAUACAUGAGGAUCACCCAUGUUCAUGGCUUU | – | – | 12.8 | 15.2 |
| UUGGACGUCGUAGGAUAUGUAGGAUAUUCUUACAUGAGGAUCACCCAUGUUGACAUGGAAGAAGGACAGAAGGACGAUGUCCAU | 56.7 | 7.2 | – | – |
| GAUAGGACAGAGAAGGUACGUGCUAGAGAUACUAGCAAAAUACCUCAACAUGAGGAUCACCCAUGUAAGGAUAUCUGUCCUAUC | – | – | 5.7 | 6.19 |
| CGGUGACGUGUAGGAUAUGGCGCUGGGUUUUGCCCAGAAGGACAUGAGGAUCACCCAUGUGGUAGAGGGCUGGCGGCCGCCCGU | – | – | 17.1 | 21.6 |
| AAUUGAAACGUAGGAUAUCGCACUAAUUUUAAACGAGAAGGACGUACAUGAGGAUCACCCAUGUUAAAUGGUGUAGAUUAGAUG | – | – | 156 | 692 |

| Sequence | apparent Kd [1] [nM] | apparent Kd [2] [nM] | apparent Kd [3] [nM] | apparent Kd [4] [nM] |
| --- | --- | --- | --- | --- |
| GAACGUGACAUGAGGAUCACCCAUGUUGCCUUGGCCAGGUCGUAGGAUAUCCUGAUGAUUAAUUUGGAGAAGGGCGACUGGGAG | 36.1 | 15.3 | – | – |
| UACUUCCGAGGAUAUACAUGAGGAUCACCCAUGUGCUUCAGCAUUUUUUGAUGCAUGGGUAGAAGGCGGUAGUU | – | – | 315 | 270 |
| AAGAAGUAAGGAUAUGGCCGGGUCCCUGGGUUUGGACCCGGCUAGAAGGUACAUGAGGAUCACCCAUGUAAGAA | – | – | 14.7 | 15.4 |
| UCGGCGCGAGGAUAUACGUUUGCUUUUUUUUGUCGUUGCGUACAUGAGGAUCACCCAUGUAGAAGGCGCGCCGC | – | – | 16.7 | 31 |
| UGUUGUAUUACAGGAUAUCUAAUAUUUUUAUUUAGAGAAGGGUAUUCACAUGAGGAUCACCCAUGUAUAUACGAGGAAGUUGUG | 34.3 | 38.1 | – | – |
| GCUGGACGAGGAUAUACAUUCGUGCUUCGGCACGUAAGAUCACAUGAGGAUCACCCAUGUAGAAGGUGUCCAGC | – | – | 42.1 | 200 |
| AGGAAACAUGAGGAUCACCCAUGUAAAAGGUGGUUAGGAUAUGCGAAAAGAAAAAGAAAAGCAGAAGGGACAAGAA | 487 | 485 | – | – |
| AUAUUAUUGAUCCAUUUUUUCAACAUGAGGAUCACCCAUGUGCAGGAUAUCGUGAUUAUUAUCAACGAGAAGGGCAAAUUCAUU | – | – | 76.5 | 234 |
| CGAUGCAGAGGAUAUACAUGAGGAUCACCCAUGUACCUACUCGGGCGUCCUCUUAGAUGUAGAAGGCUGACACU | – | – | 62.6 | 72 |
| GGCUGGUGACAGCAUCCAUCAAAACAUGAGGAUCACCCAUGUAGAAGGCUGUACGGUUACCGUACAGAGGAUAUACAAUGAUGC | – | – | 13.7 | 28.5 |
| GGCAAUAACGAGGAUAUCGUAUCGGAAACGAUACGAGAAGGUGUAACAUGAGGAUCACCCAUGUUCCUUAAGCC | – | – | 24.9 | 26.6 |
| GGUUUGGGAGGAUAUGGCUUGUUUGACAUGAGGAUCACCCAUGUAAGUGGAUCUUCCGGGCCAGAAGGCUCGGGCC | – | – | 104 | 188 |
| GUUCUUCCUGUAAGGAUAUCCAUGUGUCAGUUUAUGGAGAAGGUACAUGAGGAUCACCCAUGUCACCCGCGUUA | – | – | 18.4 | 51.2 |
| UGUCGGAGCAGAGGAUAUUACAUGAGGAUCACCCAUGUAUGAACCAAUAGCUGGAAACAGCAAUGUAAGAAGGUUGCUCCGACA | – | – | 7.29 | 46.7 |
| AAAUCCUACGAAGGAUAUACAAACAUGAGGAUCACCCAUGUGUCUUUCGUGUAACUGGAAUUCGGGUAGAAGGUCGUAGACAUA | – | – | 17 | 22.6 |
| GCAGGUUUACGAGGAUAUGGGUGGUACGGACAUGAGGAUCACCCAUGUCUCCCAGAAGGCGUAGCCUAACAAAGAGAACAGGAG | 111 | 19.2 | – | – |
| UUAUUAUAUAUAGGAUAUUGAUGUAAUUUAUUUCAAGAAGGAUAUACAUGAGGAUCACCCAUGUUGGAUAGGGUUAGUUUGUUU | 86.5 | 154 | – | – |
| CUAUUACGAGGAUAUGAUUUAAAUAACAUGAGGAUCACCCAUGUUUUUACGUUAUUUUAUUUAGAAGGCGUAUAGU | – | – | 41.8 | 31 |
